Experimental findings from ChEMBL document CHEMBL1777748 (Bioorg Med Chem Lett, 2011) are described below.

The nature of data set [1]: Intrinsic clearance in human liver microsomes.
Data set [2] addresses T1, Prostaglandin D2 receptor 2 (Homo sapiens, UniProt Q9Y5Y4).
T1 sequence (Q9Y5Y4 whole entry): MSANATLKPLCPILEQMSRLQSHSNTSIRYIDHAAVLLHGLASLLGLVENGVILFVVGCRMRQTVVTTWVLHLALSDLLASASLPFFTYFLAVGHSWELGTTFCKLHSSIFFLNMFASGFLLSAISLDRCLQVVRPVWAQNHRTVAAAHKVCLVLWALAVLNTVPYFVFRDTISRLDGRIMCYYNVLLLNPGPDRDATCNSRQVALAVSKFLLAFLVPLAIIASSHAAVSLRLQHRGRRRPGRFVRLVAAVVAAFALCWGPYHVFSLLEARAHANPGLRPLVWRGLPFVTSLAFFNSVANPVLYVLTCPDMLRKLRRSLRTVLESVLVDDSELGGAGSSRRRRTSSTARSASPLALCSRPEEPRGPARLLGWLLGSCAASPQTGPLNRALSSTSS
The data set is described as follows: Displacement of [3H]-PGD2 from CRTh2 receptor by scintillation proximity assay. A general note: Loss of bound radioactivity is the signal in a displacement assay; it reports binding, not function.

Data set [3] can be described thus: Intrinsic clearance in rat hepatocytes assessed per 1 x 10^6 cells.
Data set [4] can be described thus: Lipophilicity, log D of the compound at pH 7.4. The conditions noted are these: buffer.
Data set [5] addresses T1, Prostaglandin D2 receptor 2. In words: Antagonist activity at human CRTh2 receptor expressed in HEK cells assessed as inhibition of PGD2-induced calcium flux. Type of data set: functional, cell-based, HEK293. In a few lines: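 PGD2-driven Ca2+ flux in HEK cells transfected with human CRTh2, read as antagonism of the response.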
For data set [6], the target named is T2, Prostaglandin D2 receptor 2 (Homo sapiens) (UniProt Q9Y5Y4).
T2 sequence (whole entry): T1 sequence (Q9Y5Y4 whole entry)
The settings on record: HEK293, 10 uM.

The target in data set [7] is T2, Prostaglandin D2 receptor 2 (Homo sapiens). In words: Partial agonist activity at human CRTh2 receptor expressed in HEK cells assessed as stimulation of calcium flux. It is filed as functional, cell-based. The settings on record: HEK293. A general note: A change in cytosolic calcium serves as a functional read-out for many receptors and channels.
Data set [8] shares this target. The data set is described as follows: Displacement of [3H]-PGD2 from CRTh2 receptor at 10 uM by scintillation proximity assay. An outline of the steps: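 Scintillation proximity binding with [3H]-PGD2 as radioligand; reported values are means of more than 2 measurements.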

Each structure is given as a SMILES string. The source made the active and inactive calls. The rule behind the calls is not given here.

In data set [1] (liver microsomes), `CCN(CC)S(=O)(=O)c1ccc(-c2cc(C(F)(F)F)ccc2OCC(=O)O)cc1` displayed a microsomal CLint of 9 µL/min/mg. Besides, the IC50 in data set [2] is 0.0013 µM. Besides, the hepatocyte CLint in data set [3] was 18 µL/min/1e6 cells. In data set [4], this compound gave a log distribution coefficient (logD) of 0.7.

For `COc1ccc(-c2cc(C(F)(F)F)ccc2OCC(=O)O)cc1`, the intrinsic metabolic clearance (microsomal CLint) in data set [1] (liver microsomes) turned out to be 12 µL/min/mg. Further, in data set [2], the IC50 was found to be 0.251 µM. This compound yielded a hepatocyte CLint in data set [3] of 47 µL/min/1e6 cells. Further, in data set [4], the logD came out at 0.3.

As for `N#Cc1ccc(OCC(=O)O)c(-c2ccccc2)c1`, the intrinsic clearance (microsomal CLint) in data set [1] (liver microsomes) was determined as 6 µL/min/mg. Moreover, the values for the 50% inhibitory concentration (IC50) in data set [2] and in data set [5] were 0.355 µM and 0.251 µM, respectively. The compound further had an intrinsic clearance (hepatocyte CLint) in data set [3] below 3 µL/min/1e6 cells.

In data set [1] (microsomes), `O=C(O)COc1ccc(C(F)(F)F)cc1-c1ccccc1-c1ccccc1` showed an intrinsic metabolic clearance (microsomal CLint) below 3 µL/min/mg. Also, the IC50 in data set [2] was 0.002 µM. For the same compound, the hepatocyte CLint in data set [3] amounted to 20 µL/min/1e6 cells. Besides, the logD in data set [4] was found to be 1.4.

In data set [1] (liver microsomes), `CCS(=O)(=O)c1ccc(-c2cc(C(F)(F)F)ccc2O[C@H](C)C(=O)O)c(Cl)c1` yielded an intrinsic clearance (microsomal CLint) below 3 µL/min/mg. Moreover, in data set [2], the IC50 amounted to 0.0006 µM. In data set [3], this compound displayed a hepatocyte CLint below 3 µL/min/1e6 cells. This compound also came in with a logD in data set [4] of 0.

In turn, `Nc1ccc(OCC(=O)O)c(-c2ccccc2)c1` returned an inhibition in data set [6] of 17%. In data set [1] (liver microsomes), this compound displayed a microsomal CLint below 3 µL/min/mg. The IC50 in data set [2] was determined as 8.91 µM. Also, the hepatocyte CLint in data set [3] turned out to be 64 µL/min/1e6 cells.

`CS(=O)(=O)c1ccc(-c2cc(C(F)(F)F)ccc2OCC(=O)O)cc1`: in data set [1] (liver microsomes), the intrinsic clearance (microsomal CLint) was below 3 µL/min/mg. The IC50 in data set [2] was found to be 0.036 µM. In addition, in data set [7], the result was Active. In data set [3], this compound yielded a hepatocyte CLint below 3 µL/min/1e6 cells.

In the case of `O=C(O)COc1ccc([N+](=O)[O-])cc1-c1ccccc1`, the values for the IC50 in data set [2] and in data set [5] were 0.251 µM and 0.178 µM, respectively.

Take `CCS(=O)(=O)c1ccc(-c2cc(C(F)(F)F)ccc2OCC(N)=O)c(C)c1`: in data set [1] (liver microsomes), the microsomal CLint is below 3 µL/min/mg. Besides, the concentration for half-maximal inhibition (IC50) in data set [2] came out at 5.65 µM. In addition, in data set [3], the hepatocyte CLint was found to be 29 µL/min/1e6 cells. Further, the logD in data set [4] is 2.8.

As to `O=C(O)COc1ccc(Br)cc1-c1ccccc1`, the intrinsic clearance (microsomal CLint) in data set [1] (liver microsomes) is below 3 µL/min/mg. Also, the IC50 amounted to 0.316 µM in data set [2] and 0.158 µM in data set [5]. The intrinsic metabolic clearance (hepatocyte CLint) in data set [3] stood at 7 µL/min/1e6 cells.

In data set [2], `CCC(Oc1ccc(C(F)(F)F)cc1-c1ccc(S(=O)(=O)CC)cc1C)C(=O)O` (stereo unspecified) displayed an IC50 of 0.178 µM. The logD in data set [4] turned out to be 0.3.

As to `O=C(O)COc1ccc(-c2nccs2)cc1-c1ccccc1`, the IC50 in data set [2] came to 1.78 µM; in data set [5] it was 0.501 µM.

The compound `O=C(O)COc1ccccc1-c1ccccc1` showed an inhibition in data set [8] of 41%.

With `Cc1ccc(C#N)cc1-c1cc(C(F)(F)F)ccc1OCC(=O)O`, the microsomal CLint in data set [1] (microsomes) was below 3 µL/min/mg. The same compound came in with an IC50 in data set [2] of 0.0002 µM. This compound yielded an intrinsic clearance (hepatocyte CLint) in data set [3] below 3 µL/min/1e6 cells. In data set [4], the logD is 0.2.

In the case of `N#Cc1cccc(-c2cc(C(F)(F)F)ccc2OCC(=O)O)c1`, in data set [1] (liver microsomes), the microsomal CLint was below 3 µL/min/mg. The same compound displayed an IC50 in data set [2] below 0.0004 µM. The compound further returned a hepatocyte CLint in data set [3] below 3 µL/min/1e6 cells. In data set [4], this compound registered a logD of 0.1.

Compound `Cc1ccc(OCC(=O)O)c(-c2ccccc2)c1` displayed an intrinsic metabolic clearance (microsomal CLint) in data set [1] (liver microsomes) of 12 µL/min/mg. For the same compound, the IC50 in data set [2] was 0.794 µM; in data set [5], 0.708 µM. The hepatocyte CLint in data set [3] is below 3 µL/min/1e6 cells.

In data set [1] (liver microsomes), `O=C(O)COc1ccc(C(F)(F)F)cc1-c1ccc(Cl)cc1` returned a microsomal CLint of 11 µL/min/mg. The IC50 in data set [2] was determined as 0.05 µM. Further, in data set [3], the hepatocyte CLint was below 3 µL/min/1e6 cells. Moreover, the logD in data set [4] came out at 0.9.

In turn, `CCS(=O)(=O)c1ccc(-c2cc(Cl)ccc2OCC(=O)O)cc1` displayed a microsomal CLint in data set [1] (liver microsomes) of 7 µL/min/mg. The compound also showed an IC50 in data set [2] of 0.019 µM. In data set [3], the hepatocyte CLint is below 3 µL/min/1e6 cells.

With `CS(=O)(=O)c1ccc(OCC(=O)O)c(-c2ccccc2)c1`, in data set [1] (liver microsomes), the microsomal CLint is below 3 µL/min/mg. Also, in data set [2], the IC50 is 0.541 µM. Besides, the result in data set [7] was Active. The compound further yielded a hepatocyte CLint in data set [3] of 6 µL/min/1e6 cells.

The term microsomal CLint denotes a measure of how fast metabolising enzymes remove a compound, apart from limits set by blood flow. Read a low microsomal CLint as greater metabolic stability. The term IC50 denotes the concentration that inhibits the measured activity by half. A word on the hepatocyte CLint: it is the capacity of the preparation to metabolise the compound, expressed as a volume cleared per time. The term logD denotes lipophilicity at a set pH, counting ionised and neutral species. A higher logD goes with a more lipophilic compound. A word on the inhibition: it is the share of the control response that was lost under treatment. Read a high inhibition as a response far below the control.
